Among the data in ChEMBL document CHEMBL1649302, “New small-molecule inhibitor class targeting human immunodeficiency virus type 1 virion maturation” (Antimicrob Agents Chemother, 2009) are selectivity ratio, EC50 and inhibition values, retold here.

Data set [1] can be described thus: Therapeutic index, ratio of CC50 for human PBMC to EC50 for HIV1 92US076 infected in human PBMC. Conditions: read-out: TI. The method, boiled down: (§1)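 PHA-stimulated (4 μg/ml, 48 to 72 h) PBMCs pooled from at least two seronegative donors, kept with 20 U/ml IL-2, plated at 5 × 10⁴ cells/well. Infected with clinical isolate (final MOI ≅0.1) alongside nine compound concentrations in triplicate wells, 7 days. Supernatant reverse transcriptase activity measured. TI is mean PBMC CC50 divided by mean EC50.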

Data set [2] concerns Human immunodeficiency virus 1. The data set can be described thus: Antiviral activity against HIV1 RF infected in human MT2 cells assessed as protection against virus-induced cytopathogenicity after 6 days by XTT assay. Format: functional, organism-based. Conditions: Human immunodeficiency virus 1, RF, MT2, 144 h. In outline:
(§2)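 Host cells were infected with NL4-3 or IIIB (MOI 0.08) or RF (MOI 0.025–0.819) and seeded at 2 × 10⁴/well onto half-log compound dilutions. After 6 days, XTT/PMS was added for 4 h and formazan was read at 450 nm. EC50 was the concentration giving 50% of the formazan of uninfected, compound-free cells.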
In general terms: Damage to the host cells serves as the signal in cytopathic effect assays.

A short description of data set [3]: Therapeutic index, ratio of CC50 for human PBMC to EC50 for HIV1 93BR021 infected in human PBMC. The settings on record: read-out: TI. The method, boiled down: as §1
The nature of data set [4]: Therapeutic index, ratio of CC50 for human PBMC to EC50 for HIV1 92BR026 infected in human PBMC. The settings on record: read-out: TI.
The nature of data set [5]: Therapeutic index, ratio of CC50 for human PBMC to EC50 for HIV1 92US072 infected in human PBMC. Conditions: read-out: TI. The method, boiled down:
as §1

Data set [6] can be described thus: Therapeutic index, ratio of CC50 for human PBMC to EC50 for HIV1 92BR017 infected in human PBMC. Conditions: read-out: TI. The method, boiled down:
(§3)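 Frozen PHA-stimulated (1.5 μg/ml, 3 days) buffy-coat PBMCs pooled from three or four seronegative donors. Infected with a TCID50-based virus input per 10⁶ cells for 1 h at 37°C, then pelleted and resuspended in 10 ng/ml IL-2. Plated at 4 × 10⁵ cells/ml on compound dilutions for 7 days at 37°C. Supernatant RT measured by Quan-T-RT. TI is mean CC50 divided by mean EC50.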

Data set [7] can be described thus: Therapeutic index, ratio of CC50 for human PBMC to EC50 for HIV1 96USHIPS7 infected in human PBMC. The settings on record: read-out: TI. The method, boiled down: as §1
Data set [8] can be described thus: Therapeutic index, ratio of CC50 for human PBMC to EC50 for HIV1 92BR014 infected in human PBMC. Conditions: read-out: TI. In outline:
as §1

The subject of data set [9] is Human immunodeficiency virus 1. The data set can be described thus: Antiviral activity against wild type HIV1 infected in human HeLa cells assessed as decrease in viral infection after 72 hrs by beta-galactosidase reporter gene assay. The format is functional, organism-based. The settings on record: Human immunodeficiency virus 1, HeLa. In outline: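 HeLa CD4 LTR/β-Gal cells (1 × 10⁴/well, DMEM + 10% FBS) were pretreated with half-log compound dilutions. They were then infected at MOI 0.03 with single-cycle NL4-3 ΔEnv reporter virus pseudotyped with envelope from HEK 293 cotransfection. EC50 was the concentration halving β-galactosidase activity versus infected untreated cells. Values are mean ± SD or representative of three experiments.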
(In general: A reporter such as luciferase makes a cellular process visible.)

Data set [10] can be described thus: Therapeutic index, ratio of CC50 for human PBMC to EC50 for HIV1 92BR030 infected in human PBMC. Conditions: read-out: TI. In outline:
as §1

Data set [11] is described as follows: Therapeutic index, ratio of CC50 for human PBMC to EC50 for HIV1 3B infected in human PBMC. The settings on record: read-out: TI. In outline: (§4)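 TI was the mean PBMC CC50 divided by the mean EC50 from the 7-day PBMC reverse transcriptase assay.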
Data set [12] can be described thus: Therapeutic index, ratio of CC50 for human PBMC to EC50 for HIV1 92US660 infected in human PBMC. Conditions: read-out: TI. The method, boiled down:
as §1

The nature of data set [13]: Therapeutic index, ratio of CC50 for human MT2 cells to EC50 for HIV1 3B infected in human MT2 cells. The settings on record: read-out: TI. Format: cell-based. The method, boiled down:
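TI was the mean CC50 (XTT, uninfected MT-2) divided by the mean EC50, determined for each cell line in each experiment.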

Data set [14] in a line: Therapeutic index, ratio of CC50 for human PBMC to EC50 for HIV1 92RW009 infected in human PBMC. Conditions: read-out: TI. In outline:
as §3

For data set [15], the system named is Human immunodeficiency virus 1. The data set can be described thus: Antiviral activity HIV1 93BR021 infected in human PBMC after 7 days by scintillation counting. The format is functional, organism-based. Conditions: Human immunodeficiency virus 1, 93BR021, 168 h. In outline: (§5)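 Fresh PBMCs from HIV/HBV-seronegative donors were PHA-stimulated (4 μg/ml, 48–72 h) and kept with IL-2 (20 U/ml), with at least two donors pooled. Cells were seeded at 5 × 10⁴/well and infected (final MOI ≅0.1) with nine compound concentrations in triplicate wells. After 7 days, reverse transcriptase activity was measured in cell-free supernatant.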

The nature of data set [16]: Therapeutic index, ratio of CC50 for human PBMC to EC50 for HIV1 92HT596 infected in human PBMC. The settings on record: read-out: TI. The method, boiled down:
as §3

Data set [17] deals with Human immunodeficiency virus 1. The data set can be described thus: Antiviral activity HIV1 91US056 infected in human PBMC after 7 days by scintillation counting. Format: functional, organism-based. The settings on record: Human immunodeficiency virus 1, 91US056, 168 h. In outline: as §5
The test system of data set [18] is Human immunodeficiency virus 1. The data set can be described thus: Antiviral activity HIV1 93BR029 infected in human PBMC after 7 days by scintillation counting. Conditions: Human immunodeficiency virus 1, 93BR029, 168 h. Format: functional, organism-based. In outline: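 PBMCs came from buffy coats pooled from 3–4 seronegative donors, were PHA-stimulated (1.5 μg/ml, 3 days) and frozen. Thawed cells were infected 1 h at 37°C with virus input set by TCID50, then pelleted and resuspended in IL-2 (10 ng/ml). They were plated at 4 × 10⁵ cells/ml onto compounds for 7 days at 37°C. Supernatant RT activity was measured by Quan-T-RT scintillation assay.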

The test system of data set [19] is Human immunodeficiency virus 1. The data set can be described thus: Antiviral activity against HIV1 harboring capsid I201V mutant protein assessed as inhibition of virion maturation-associated CA/SP1 processing. The format is functional, organism-based. The method, boiled down: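 HEK 293 cells were transfected with pNL4-3 CAI201V, pNL4-3 or mock, with or without compound at various concentrations, and supernatants collected 72 h later. Supernatants were clarified at 200 × g, and virions pelleted through a 20% sucrose–PBS cushion (20,000 × g, 3 h, 4°C) and lysed. Proteins were run on 4–12% Bis-Tris/MOPS gels and immunoblotted with anti-p24 (1:1,000) to detect CA/SP1 p25 versus p24.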

Data set [20] in a line: Therapeutic index, ratio of CC50 for human PBMC to EC50 for HIV1 92BR004 infected in human PBMC. Conditions: read-out: TI. The method, boiled down:
as §4

Data set [21] relates to Human immunodeficiency virus 1. The data set can be described thus: Antiviral activity against HIV1 RF infected in human CEM-SS cells assessed as protection against virus-induced cytopathogenicity after 6 days by XTT assay. The settings on record: Human immunodeficiency virus 1, RF, 144 h. Format: functional, organism-based. In outline:
as §2

Data set [22] relates to Human immunodeficiency virus 1. The data set can be described thus: Antiviral activity against HIV1 NL4-3 infected in human HeLa cells assessed as decrease in single-cycle viral infection after 72 hrs by beta-galactosidase reporter gene assay. Format: functional, organism-based. The settings on record: Human immunodeficiency virus 1, NL4-3, HeLa. The method, boiled down:
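HeLa CD4 LTR/beta-Gal cells (1 × 10⁴/well, DMEM + 10% FBS) were pre-dosed with half-log compound dilutions. They were infected at MOI 0.03 with single-cycle NL4-3 reporter virus made by cotransfecting HEK 293 cells with pNL4-3deltaEnv and an NL4-3 envelope vector. EC50 is from beta-gal reporter activity relative to infected untreated cells, across three experiments.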

Calls of active or inactive are those of the source. No cut-off for these calls is given here.

On to `CC(C)(C)c1ccc(C(Cn2cccc(C(F)(F)F)c2=O)NC2Cc3ccccc3C2)cc1` (configuration not stated), for which the selectivity ratio in [1] is 2430; in data set [3], 425; in [4], less than 1; in [5], 3400; in data set [6] it was 142; in [7] it was less than 1. Moreover, the selectivity ratio in [8] is 2; in data set [10], less than 1; in [11], 53; in [12], 1; in [13], 1120; in data set [14], 12. Moreover, the figures for the selectivity ratio in data set [16] and in [20] were 53 and 52, respectively. Moreover, the EC50 – broadly, the concentration giving half of the maximal effect – in data set [2] was more than 16 µM; in data set [9], 206 nM; in [15], 40 nM; in data set [17], more than 17 µM; in [18], 570 nM; in [21] it was more than 20 µM. Also, the EC50 in data set [22] is more than 10 µM. For the same compound, in data set [19], the inhibition result is “inactive”.
